The nature of data set [1]: Intrinsic clearance in rat hepatic microsomes and predicted hepatic clearance. Format: in vitro ADME. Conditions: for Rat CLHEP (predicted hepatic clearance): calculated from rat microsomal CLINT; for CLint scaled at 1 µM: rat, liver microsomes.
Data set [2] is classed as in vivo, rat. Conditions: 1 h; for Concentration, Plasma HPV: hepatic portal vein. Summed up:
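Rats received 10 mg/kg test compound orally, with vehicle or co-dosed with 1-aminobenzotriazole, a pan-irreversible cytochrome P450 inhibitor. At 1 h, concentrations were measured in systemic plasma, hepatic portal vein plasma and brain.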

[3] abbreviates: po 10 mg/kg with vehicle (no ABT).

Read-outs that look alike come from different tables or passages of the source.

In general, CLint scaled refers to the rate of metabolic loss divided by the concentration. For the compound `Cc1ccc(S(=O)(=O)n2ccc(NC(=O)c3ccccn3)c2)cc1` [11l], in data set [1], the “Rat CLHEP (predicted hepatic clearance)” value is recorded as 68.2 mL/min/kg and the CLint scaled at 1 µM is 2700 mL/min/kg.

In the case of `Cc1cccc(S(=O)(=O)n2ccc(NC(=O)c3ccccn3)c2)c1` [11m], in data set [1], the “Rat CLHEP (predicted hepatic clearance)” value is recorded as 68.8 mL/min/kg and the CLint scaled at 1 µM was 4040 mL/min/kg.

Take `O=C(Nc1ccn(S(=O)(=O)c2ccc(Cl)cc2)c1)c1ccccn1` [11o]: in data set [1], the “Rat CLHEP (predicted hepatic clearance)” value is recorded as 65.9 mL/min/kg and the CLint scaled at 1 µM was 1130 mL/min/kg.

Take `Cc1ccc(S(=O)(=O)n2ccc(NC(=O)c3ccccn3)c2)cc1C` [11r, N-(1-((3,4-Dimethylphenyl)sulfonyl)-1H-pyrrol-3-yl)picolinamide]: the CLint scaled at 1 µM in data set [1] is 293 mL/min/kg.

In the case of `Cc1ccc(S(=O)(=O)n2cc(NC(=O)c3ccccn3)cn2)cc1C` [11s], in data set [1], the “Rat CLHEP (predicted hepatic clearance)” value is 68.7 mL/min/kg and the CLint scaled at 1 µM was 3800 mL/min/kg.

As for `Cc1cc(S(=O)(=O)n2ccc(NC(=O)c3ccccn3)c2)ccc1Cl` [11t], in data set [2] (po 10 mg/kg co-dosed with ABT), the “Concentration, Brain” value is recorded as 175.5 ng/mg or g; the “Concentration, Plasma systemic” value is 198.5 ng/mg or g; the “Concentration, Plasma HPV” value is on record as 764.5 ng/mg or g. For the same compound, in data set [2] (setting [3]), the “Concentration, Brain” value is recorded as 8.1 ng/mg or g; the “Concentration, Plasma systemic” value was 7.4 ng/mg or g; the “Concentration, Plasma HPV” value is on record as 731 ng/mg or g. In addition, in data set [1], the “Rat CLHEP (predicted hepatic clearance)” value is listed as 68.6 mL/min/kg and the CLint scaled at 1 µM was 3440 mL/min/kg.
